Screening data (PubChem BioAssay)
Yeast eIF2B – modulators of yeast eIF2B activity; S. cerevisiae eIF2B-epsilon R284H, GCN4-lacZ luminescence; inhibition, % at 25 µM (by protocol); 27,000 tested, 0.91% active;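 active = mutant luminescence inhibited past about 50% while wild type luminescence and mutant growth stay under set limits, limit read from the data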
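material = yeast eIF2B-epsilon R284H mutant carrying GCN4–beta-galactosidase fusion | schedule = 16 h growth with compound at 30 °C, 90 min Beta-Glo step | measured by = luminescence and A595 | compound dosing = one concentration, 25 µM, 0.25% DMSO | read-out basis = % inhibition of reporter signal and growth versus controls | buffer or medium = YPD medium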
Yeast growth tox – Compounds toxic to wild-type S. cerevisiae growth; A595 turbidity, 16 h; growth inhibition, % at 25 µM (by protocol); 30,000 tested, 0.3% active; AID 685;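 active = mutant and wild-type yeast strains alike exhibit over 30% growth inhibition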;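 note: 0% = untreated cell controls and 100% = YPD media blanks without cells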
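System – wild-type and eIF2Bepsilon-R284H mutant S. cerevisiae, screened separately · Measured by – absorbance at 595 nm (turbidity) · Timing – 16 h compound exposure during growth at 30 °C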
* = called active by the depositor; . = no result given. Rows were chosen to be rich in hits. Some 1.1% of all compounds tested hit in one or more screens of this group.

SMILES	Yeast eIF2B	Yeast growth tox
COc1ccc2cc(CN(CC3CCCO3)S(=O)(=O)c3ccccc3Cl)c(=O)[nH]c2c1 (stereo unspecified)	24	20
CC(=O)/C(C(=N)N1CCN(c2cccc(Cl)c2)CC1)=C(\C)O	61*	.
COc1cc2ccccc2cc1C(=O)Nc1cccnc1	18	2
c1ccc(N(c2ccccc2)c2nc(N3CCCC3)nc(-n3ccnc3)n2)cc1	37	-10
O=C(Nc1ccon1)c1cc2ccccc2oc1=O	20	23
O=C(c1cccs1)N1CCC(c2ccccc2)C1 (stereo unspecified)	71*	18
Cn1c(=O)[nH]c(=O)c2c1nc(Br)n2Cc1ccccc1Cl	9	10
CC(NC(=O)CSc1nc2ccccc2c(=O)n1CCCO)c1ccccc1 (stereo unspecified)	53*	8
C=CCc1cccc(CNc2nc3ccccc3n2C(C)C)c1O	63*	15
CC(=O)C1=C(O)C(=O)N(c2ccc(C)cc2)C1c1ccccn1 (stereo unspecified)	1	-1
Cc1cc(C)n(C(=O)c2ccc(NC(=O)CC(C)C)cc2)n1	50*	0
O=c1cc(NC2CCCCC2)c2ccccc2o1	-23	8
Nn1c(COc2cccc(Br)c2)nnc1SCC(=O)N1CCc2ccccc2C1	50*	1
COc1ccccc1Nc1ncccc1C(=O)NCc1ccccc1	20	1
CCc1ccc2c(c1)C1(NN=C(c3ccc(C)cc3)S1)C(=O)N2 (stereo unspecified)	60*	.
CC(=O)/C=C1/SC(CC(=O)O)C(=O)N1c1ccccc1 (stereo unspecified)	12	9
COc1cc(OC)cc(-n2nc(C(=O)N3CC(C)CC(C)C3)c3ccccc3c2=O)c1 (stereo unspecified)	-18	-5
CCCn1nnc(NC(=O)c2cccc(OCc3ccccc3)c2)n1	.	15
Cc1cc2nc(C)n(CCCNC(=O)Nc3ccc(F)cc3)c2cc1C	24	22
CCOC(=O)c1ccc(NS(=O)(=O)CC)cc1	.	7
O=C(/C=C/c1ccccc1Cl)c1cccnc1	.	48*
COc1ccc(-c2c(NC(=O)c3ccco3)n(C)c3ccccc3c2=O)cc1	-15	1
Cc1nnc2sc(-c3ccncc3)nn12	64*	5
Cc1ccc2c(CN3CCN(Cc4ccc5c(c4)OCO5)CC3)cc(=O)oc2c1C	15	4
Cc1cc(-c2nn3c(-c4ccccc4)nnc3s2)c2ccccc2n1	13	-5
SMILES	Yeast eIF2B	Yeast growth tox
CN1C(=O)N(C)C2(c3ccccc3)NC(=O)NC12c1ccccc1 (stereo unspecified)	54*	3
CC(=O)c1cccc(-n2nnnc2SCC(=O)Nc2cccc(NC(=O)c3ccco3)c2)c1	61*	7
O=[n+]1c2c(n([O-])c3ccccc31)CCCC2	7	25
Cc1c(C(=O)N2CCCC2)sc(NC(=O)c2ccc(Cl)cc2)c1C#N	71*	7
CCCCCOC(=O)Nc1nnc(CCC)s1	51*	1
CCOc1ccc2nc(NS(=O)(=O)Cc3ccccc3)sc2c1	16	19
COc1cc(C(=O)Nc2sc(C(=O)N3CCOCC3)c(C)c2C#N)cc(OC)c1OC	16	-8
CC(C)(C)C(=O)C(Cc1ccccc1)n1cncn1 (stereo unspecified)	26	62*
O=C(Cn1nnc(-c2cccs2)n1)N1c2ccccc2Sc2ccc(C(F)(F)F)cc21	-2	7
O=C(CCS(=O)NCc1ccccc1)NCc1ccccc1 (stereo unspecified)	10	1
COc1cccc(C2C3=C(CCCC3=O)Nc3nc4ccccc4n32)c1OC (stereo unspecified)	17	-17
CCOC(=O)c1c(NC(=O)CSc2nc3c(c(=O)n(C)c(=O)n3C)n2CC)sc(C)c1C	7	-41
CC1CCN(C(=O)CSc2nnc(CSc3ncccn3)n2C)CC1	13	13
CC1CCCCN1C(=O)COC(=O)c1n[nH]c2ccccc12 (stereo unspecified)	.	5
COC(=O)c1cc(O)c(OCc2ccccc2)c(O)c1	70*	-11
CCOc1ccc(-n2nc(C(=O)N3CCN(CC)CC3)c3ccccc3c2=O)cc1	-18	-21
O=C1CC(C(=O)N2CCOCC2)C2(CCCCC2)O1 (stereo unspecified)	.	20
COc1cc(/C=C/C(=O)c2c(O)cc(C)oc2=O)cc(OC)c1O	11	12
Cc1cc2c(cc1C)CSC(c1ccccc1O)SC2	.	81*
Cc1ccn(C(=O)c2cc3ccccc3oc2=O)n1	18	3
O=C(Nc1ccccc1C(=O)NC1CCCCC1)c1ccco1	17	-2
CSc1nc2ccccc2n1CC(=O)Nc1cc(C(F)(F)F)ccc1N1CCOCC1	24	11
Cc1[nH]n(-c2ccccc2)c(=O)c1C1(C(F)(F)F)C(=O)N(c2ccc(F)cc2)C2=C1C(=O)CC(C)(C)C2 (stereo unspecified)	.	1
CCCCNS(=O)(=O)c1ccc(NS(=O)(=O)c2c(C)cc(C)cc2C)cc1	16	17
